KCNQ1 act: human KCNQ1 channel potentiation or activation. P51787. CHO-K1 KCNQ1, thallium flux FluxOR fluorescence; hits give high values. B-score at 10 µM. 0.35% of 310,000 active;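 active = fluorescence ratio B-score, a plate-corrected score, at least three library SD, with initial intensity B-score within 5 SD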
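Assay system: CHO-K1 cells stably expressing KCNQ1. Medium: assay buffer for compound exposure, DMSO matched across wells. Timing: 37 °C overnight plating, 90-min dark dye load, 20-min compound pretreatment. Signal: kinetic FluxOR fluorescence, 10 s baseline plus 110 s post-stimulus.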
hERG protect: hERG (human) protection from proarrhythmic block; activation (rescue from dofetilide block), less the hit threshold, % at 10 µM; CHO-hERG, FluxOR thallium flux, dofetilide IC70 present; 0.51% of 310,000 active; AID 1511;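 active = activation above the mean of controls blocked by dofetilide plus 5 SD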;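 also: thallium influx through hERG after potassium depolarization seen as dye fluorescence rise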
Target sequence (Q12809 whole entry, looked up): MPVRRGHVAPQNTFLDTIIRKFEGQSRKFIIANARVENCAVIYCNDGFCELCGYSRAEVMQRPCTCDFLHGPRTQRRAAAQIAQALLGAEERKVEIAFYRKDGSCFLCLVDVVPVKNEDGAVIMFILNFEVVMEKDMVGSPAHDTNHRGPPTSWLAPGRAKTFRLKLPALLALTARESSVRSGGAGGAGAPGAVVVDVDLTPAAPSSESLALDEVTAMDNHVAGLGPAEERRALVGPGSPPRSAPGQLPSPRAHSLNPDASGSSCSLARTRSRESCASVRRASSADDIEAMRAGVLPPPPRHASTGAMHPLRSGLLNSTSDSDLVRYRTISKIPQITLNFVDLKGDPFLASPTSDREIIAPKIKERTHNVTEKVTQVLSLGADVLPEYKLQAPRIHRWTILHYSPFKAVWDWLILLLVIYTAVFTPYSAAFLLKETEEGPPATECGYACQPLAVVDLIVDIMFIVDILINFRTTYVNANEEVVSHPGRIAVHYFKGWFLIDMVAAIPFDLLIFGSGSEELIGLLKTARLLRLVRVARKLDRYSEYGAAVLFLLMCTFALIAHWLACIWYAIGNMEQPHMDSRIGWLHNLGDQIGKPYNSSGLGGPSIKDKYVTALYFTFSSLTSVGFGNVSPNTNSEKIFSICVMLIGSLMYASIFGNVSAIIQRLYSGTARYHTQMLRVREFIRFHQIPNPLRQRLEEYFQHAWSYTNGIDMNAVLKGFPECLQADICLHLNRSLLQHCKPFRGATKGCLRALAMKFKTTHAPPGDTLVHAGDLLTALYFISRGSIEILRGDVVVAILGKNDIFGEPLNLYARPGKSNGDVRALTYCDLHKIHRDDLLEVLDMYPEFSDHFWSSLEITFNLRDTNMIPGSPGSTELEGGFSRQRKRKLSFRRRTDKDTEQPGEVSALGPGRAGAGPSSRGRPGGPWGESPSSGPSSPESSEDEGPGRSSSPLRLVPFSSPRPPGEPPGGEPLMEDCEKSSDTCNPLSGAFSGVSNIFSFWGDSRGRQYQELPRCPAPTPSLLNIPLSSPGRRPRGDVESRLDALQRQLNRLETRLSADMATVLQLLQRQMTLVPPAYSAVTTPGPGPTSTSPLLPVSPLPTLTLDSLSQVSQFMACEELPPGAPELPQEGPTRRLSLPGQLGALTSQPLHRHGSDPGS
KCNK9 block: human KCNK9 channel inhibition; HEK293 KCNK9, FluxOR thallium flux fluorescence; hits give low values; B-score at 10 µM; 1.2% of 310,000 active;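 active = ratio B-score over 3 SD below the library mean, with starting fluorescence within 5 SD of its mean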;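 also: negative B-score means less thallium flux so channel inhibition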
KCNQ1 inh: human KCNQ1 channel inhibition. P51787. CHO-K1 KCNQ1, FluxOR thallium flux fluorescence; hits give high values. B-score at 10 µM. 1.3% of 310,000 active;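 active = compounds whose thallium flux B-score, printed positive for inhibition, exceeds three library SD while starting fluorescence stays within three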;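 also: channel opened by potassium depolarization with thallium stimulus after 20 min compound exposure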
KCNK3 block: human KCNK3 channel inhibition, primary screen; 0.84% of 340,000 active; B-score at 10 µM; CHO-KCNK3 thallium flux, FluxOR fluorescence; hits give low values; O14649; AID 602410;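 active = B-score under library mean minus 4 SD, starting fluorescence ratio at most library mean plus 5 SD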;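 also: more negative B-score means stronger inhibition of thallium flux through KCNK3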
Hits are given with their value. Compounds with a hit are over-represented: about 3.1% of the library has one in this group of screens.

`CCCc1cc2c(cc1NC(=O)c1ccc(C(C)(C)C)cc1)OCO2` gave KCNQ1 act inactive, hERG protect inactive, KCNK9 block -7.7, KCNQ1 inh inactive and KCNK3 block inactive.
`O=C(NCC(c1ccco1)N1CCc2ccccc2C1)c1ccc(Cl)c([N+](=O)[O-])c1` (stereo not drawn) gave KCNQ1 act inactive, hERG protect inactive, KCNK9 block inactive, KCNQ1 inh 6 and KCNK3 block inactive.
CCC(C(=O)Nc1cccc(S(=O)(=O)N(C)c2ccccc2)c1)c1ccccc1 (stereo not drawn) was read as KCNK3 block -9.95.
Nn1c(SCC(=O)Nc2ccc(F)cc2)nnc1C1CCCCC1 was read as KCNQ1 act inactive, hERG protect 4.9, KCNK9 block inactive, KCNQ1 inh inactive and KCNK3 block inactive.
`COc1ccc(-c2nnc(NC(=O)C3CCCN3S(=O)(=O)c3cccs3)o2)cc1` (stereo not drawn) gave KCNQ1 act inactive, hERG protect inactive, KCNK9 block inactive, KCNQ1 inh inactive and KCNK3 block inactive.
CC(=O)Oc1ccc(/C=C(\NC(=O)c2ccco2)C(=O)NCc2ccco2)cc1 was read as KCNQ1 act inactive, hERG protect inactive, KCNK9 block inactive, KCNQ1 inh inactive and KCNK3 block inactive.
CC(=O)Nc1ccc(N=Cc2nc(-c3ccc(C)cc3)oc2O)cc1 was read as KCNQ1 act inactive, hERG protect inactive, KCNK9 block -6.8, KCNQ1 inh inactive and KCNK3 block inactive.
CCCN1Cc2cccc(C(=O)Nc3ccc(C)cc3)c2C1=O was read as KCNQ1 act inactive, hERG protect inactive, KCNK9 block inactive, KCNQ1 inh inactive and KCNK3 block inactive.
Screening O=C(O)CSc1c2c(nc3cc(C(=O)Nc4ccc(F)c(Cl)c4)ccc13)CCCC2 returned KCNQ1 act inactive, hERG protect inactive, KCNK9 block inactive, KCNQ1 inh inactive and KCNK3 block inactive.
For Cc1ccc(F)c(NC(=O)c2c(-c3ccccc3)noc2C)c1 the results were KCNQ1 act inactive, hERG protect inactive, KCNK9 block inactive, KCNQ1 inh inactive and KCNK3 block inactive.
Screening CN(CC(=O)Nc1cccc(F)c1)CC(=O)Nc1cccc(S(=O)(=O)N(C)c2ccccc2)c1 returned KCNK3 block -9.32.
Cc1ccc(N(CC(=O)NC2CC2)S(=O)(=O)c2ccccc2)c(C)c1 was read as KCNQ1 act inactive, hERG protect inactive, KCNK9 block inactive, KCNQ1 inh inactive and KCNK3 block inactive.
`COc1cc(OC)cc(C(=O)NCC(=O)OCc2ccc(Cl)c(Cl)c2)c1` gave KCNK3 block inactive.
For CC(C)Cc1ccc(C(C)C(N)=NCCc2ccccc2)cc1 (stereo not drawn) the results were KCNQ1 act inactive, hERG protect inactive, KCNK9 block inactive, KCNQ1 inh 9 and KCNK3 block inactive.
For Cc1ccc(/C=C2\SC(=S)N(NS(=O)(=O)c3ccc(C)cc3)C2=O)cc1 the results were KCNQ1 act 27, hERG protect inactive, KCNK9 block inactive, KCNQ1 inh inactive and KCNK3 block inactive.
`COC1(OC)C(/C=C/c2ccc(Cl)cc2)C(C#N)(C#N)C1(OC)OC` (stereo not drawn) gave KCNQ1 act inactive, hERG protect inactive, KCNK9 block inactive, KCNQ1 inh 10 and KCNK3 block inactive.
For CC(=O)c1ccc(S(=O)(=O)N(C)CCCC(=O)N2CCN(c3ncccn3)CC2)cc1 the results were KCNK3 block inactive.
Screening CCC(C)NC(=O)c1ccc(CSCc2ccccc2Cl)o1 (stereo not drawn) returned KCNQ1 act inactive, hERG protect inactive, KCNK9 block -6.7, KCNQ1 inh inactive and KCNK3 block inactive.
Screening Cc1cc(C)c(C)c(S(=O)(=O)N2CCN(c3ncnc4ccccc34)CC2)c1C returned KCNK3 block -10.
For CCC(=O)/C=C1/Sc2ccccc2N1CC the results were KCNQ1 act inactive, hERG protect inactive, KCNK9 block inactive, KCNQ1 inh inactive and KCNK3 block inactive.
Screening CC(C)CC(=O)Nc1cccc(-c2nc3ccccc3o2)c1 returned KCNQ1 act inactive, hERG protect inactive, KCNK9 block -7.7, KCNQ1 inh inactive and KCNK3 block inactive.
For COc1cc(OC)cc(C(=O)Nc2ccc(C(=O)c3ccncc3)cc2)c1 the results were KCNQ1 act inactive, hERG protect inactive, KCNK9 block inactive, KCNQ1 inh inactive and KCNK3 block inactive.
For CC(=O)Nc1ccc(C(=O)OCC(=O)Nc2ccccc2Sc2ccccc2)cc1 the results were KCNQ1 act inactive, hERG protect inactive, KCNK9 block -7.2, KCNQ1 inh inactive and KCNK3 block inactive.
`COc1cc(NC(=O)c2cc(-c3cccnc3)nc3ccc(C)cc23)c(OC)cc1Cl` gave KCNQ1 act inactive, hERG protect 6.5, KCNK9 block inactive and KCNQ1 inh inactive.
Screening CCN(CC)S(=O)(=O)c1ccc(N2CCCCC2)c(NC(=O)/C=C/c2cc(OC)c(OC)c(OC)c2)c1 returned KCNQ1 act inactive, hERG protect inactive, KCNK9 block -6.9, KCNQ1 inh inactive and KCNK3 block inactive.
For CC1(C(=O)O)CCC(C(=O)NNC(=O)c2ccccc2Cl)C1(C)C (stereo not drawn) the results were KCNQ1 act inactive, hERG protect inactive, KCNK9 block inactive, KCNQ1 inh inactive and KCNK3 block inactive.
For COc1ccc(/C=C/c2cc(=O)c3cc(Cl)ccc3o2)cc1 the results were KCNQ1 act inactive, hERG protect 4.6, KCNK9 block inactive, KCNQ1 inh inactive and KCNK3 block inactive.
For O=C(CSC(=S)N1CCCC1)N1CCN(S(=O)(=O)c2ccccc2F)CC1 the results were KCNQ1 act inactive, hERG protect inactive, KCNK9 block inactive, KCNQ1 inh inactive and KCNK3 block inactive.
C[C@H](CO)N1C[C@H](C)[C@@H](CN(C)CC2CCCCC2)Oc2c(NS(=O)(=O)c3ccc(F)cc3)cccc2C1=O was read as KCNK3 block inactive.
`CSc1ccccc1NC(=O)CN1C(=O)C2CC=CCC2C1=O` (stereo not drawn) gave KCNK3 block inactive.
Screening COc1cc(C2NC(=O)NC(C)=C2C(=O)OCC2CCCCC2)ccc1O (stereo not drawn) returned KCNQ1 act inactive, hERG protect 7.1, KCNK9 block inactive, KCNQ1 inh inactive and KCNK3 block inactive.
COc1ccc(Br)c(C(=O)OCC(=O)NC2CCCCCC2)c1 was read as KCNK3 block inactive.
For Cc1ccc2nc(C3CCN(S(=O)(=O)c4ccc5ccccc5c4)CC3)[nH]c2c1 the results were KCNQ1 act 8, hERG protect inactive, KCNK9 block inactive, KCNQ1 inh inactive and KCNK3 block inactive.
For Cc1sc(NC(=O)COc2ccccc2)c(C#N)c1-c1ccccc1 the results were KCNQ1 act inactive, hERG protect inactive, KCNK9 block inactive, KCNQ1 inh inactive and KCNK3 block inactive.
C[C@H]1CN(S(=O)C(C)(C)C)[C@H](CCO)/C1=C\CCO (stereo partly drawn) was read as KCNK3 block inactive.

Compound activity (PubChem)
